Experimental findings from ChEMBL document CHEMBL3124923, “Isolation, structure elucidation, and biological activity of altersolanol P using Staphylococcus aureus fitness test based genome-wide screening” (2014) are described below.

Structures are written as SMILES. In brackets after ≈: the same amount, converted by molar mass. Activity calls are given as the source filed them. The calls are words filed in the database; no cut-off is given here. A value given as a limit tells only on which side of the number the result lay.

What all share (format): functional
The subject of assay [1] is Pseudomonas aeruginosa. In words: Antimicrobial activity against Pseudomonas aeruginosa.
In assay [2] the test system is Staphylococcus aureus. Kind of assay: Antimicrobial activity against Staphylococcus aureus.
Assay [3] has as its system Enterococcus faecalis. In words: Antimicrobial activity against vancomycin-sensitive Enterococcus faecalis CL 8516 after 20 hrs by 2-fold serial broth dilution method. As to conditions: CL 8516, 20 h. The essentials:
(§1)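 MIC read following the NCCLS (now CLSI) method, using 2-fold serial dilutions of test compound against each strain.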

The test system of assay [4] is Candida albicans. In words: Antimicrobial activity against Candida albicans MY 1055 after 20 hrs by 2-fold serial broth dilution method. As to conditions: MY 1055, 20 h. Put shortly:
(§2)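 MIC for each strain determined following the NCCLS (now CLSI) method, using 2-fold serial dilution of the compound. For the S. aureus Smith strain, MIC was also run with 50% human serum in the medium.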

The subject of assay [5] is Haemophilus influenzae. In words: Antimicrobial activity against Haemophilus influenzae MB 4572 after 20 hrs by 2-fold serial broth dilution method. The note with it: MB 4572, 20 h. The essentials: as §2
In assay [6] the test system is Escherichia coli. In words: Antimicrobial activity against Escherichia coli MB 5746 harboring envA/tolC gene after 20 hrs by 2-fold serial broth dilution method. As to conditions: MB 5746, 20 h. The essentials:
as §1

For assay [7], the system named is Escherichia coli. Kind of assay: Antimicrobial activity against wild-type Escherichia coli MB 2884 after 20 hrs by 2-fold serial broth dilution method. The note with it: MB 2884, 20 h. The essentials:
as §2

Assay [8] has as its system Bacillus subtilis. Kind of assay: Antimicrobial activity against Bacillus subtilis MB 964 after 20 hrs by 2-fold serial broth dilution method. As to conditions: MB 964, 20 h. Put shortly:
as §2

For assay [9], the system named is Streptococcus pneumoniae. In words: Antimicrobial activity against Streptococcus pneumoniae CL 2883 grown in iso sensitet medium after 20 hrs by 2-fold serial broth dilution method. As to conditions: CL 2883, 20 h. Put shortly: as §2
Assay [10] has as its system Streptococcus pneumoniae. In words: Antimicrobial activity against Streptococcus pneumoniae CL 2883 grown in 2.5 % lysed horse blood medium after 20 hrs by 2-fold serial broth dilution method. The note with it: CL 2883, 20 h. Put shortly:
as §2

Assay [11] concerns Staphylococcus aureus. Kind of assay: Antimicrobial activity against Staphylococcus aureus Smith MB 2865 after 20 hrs by 2-fold serial broth dilution method in presence of 50 % human serum. As to conditions: for MIC: Smith MB 2865, 20 h. The essentials:
as §2

Assay [12] concerns Staphylococcus aureus. Kind of assay: Antimicrobial activity against Staphylococcus aureus Smith MB 2865 after 20 hrs by 2-fold serial broth dilution method. The note with it: Smith MB 2865, 20 h. The essentials:
as §2

As for `COc1cc(O)c2c(c1)C(=O)C1=C(C2=O)[C@H](O)[C@H](O)[C@@](C)(O)[C@@H]1O`, the MIC in [1] and in [2] was 12.5 µg/mL (≈ 37.2 µM) throughout.

Consider `C[C@@]1(O)CCC2=C(C(=O)c3cccc(O)c3C2=O)[C@@H]1O`, for which the MIC in [2] is 2 µg/mL (≈ 7.29 µM); in [3], 1 µg/mL (≈ 3.65 µM); in assay [4], 8 µg/mL (≈ 29.2 µM); in assay [5] it was 2 µg/mL (≈ 7.29 µM); in assay [6], 32 µg/mL (≈ 117 µM); in [7], more than 64 µg/mL. Further, the MIC in [8] is 2 µg/mL (≈ 7.29 µM); in [9] it was 4 µg/mL (≈ 14.6 µM); in [10] it was 8 µg/mL (≈ 29.2 µM); in assay [11], more than 64 µg/mL; in assay [12], 4 µg/mL (≈ 14.6 µM).

On to `CC1(C)S[C@@H]2[C@H](NC(=O)Cc3ccccc3)C(=O)N2[C@H]1C(=O)O` [PENICILLIN G], for which the MIC was 4 µg/mL (≈ 12 µM) in assay [3]; more than 64 µg/mL in [4]; 0.06 µg/mL (≈ 0.179 µM) in assay [5]; 8 µg/mL (≈ 23.9 µM) in [6]; less than 0.06 µg/mL in assay [8]; less than 0.015 µg/mL in assay [9]. Also, the MIC in [10] is less than 0.015 µg/mL; in assay [11] it was 0.12 µg/mL; in assay [12], less than 0.06 µg/mL.

As to `COc1cc(O)c2c(c1)C(=O)[C@@H]1[C@H](C[C@@H](O)[C@@](C)(O)[C@@H]1O)[C@H]2O` [ALTERSOLANOL K], the figures for the MIC in assay [1], in assay [2] and in assay [4] were 12.5 µg/mL (≈ 38.5 µM), 12.5 µg/mL (≈ 38.5 µM) and 8 µg/mL (≈ 24.7 µM), respectively. Further, the result in assay [11] was Active.

As to `COc1cc(O)c2c(c1)C(=O)C1=C(C2=O)[C@H](O)[C@@H](O)[C@@](C)(O)[C@@H]1O` [ALTERSOLANOL A], the MIC in assay [1] and in assay [2] was 12.5 µg/mL (≈ 37.2 µM) each time.

Turning to `COc1cc(O)c2c(c1)C(=O)[C@H]1C[C@](C)(O)[C@H](O)C[C@@H]1[C@H]2O` [ALTERSOLANOL J], the MIC in assay [1] and in assay [2] was 12.5 µg/mL (≈ 40.5 µM) each time.

As for `COc1cc(O)c2c(c1)C(=O)C1=C(C[C@@H](O)[C@@](C)(O)[C@@H]1O)C2=O` [ALTERSOLANOL C], the MIC in assay [1] and in assay [2] was 12.5 µg/mL (≈ 39 µM) each time.

In the case of `COc1cc(O)c2c(c1)C(=O)C1=C(C2=O)[C@H](C)[C@@H](O)[C@@](C)(O)[C@@H]1O`, the MIC in assay [1] and in assay [2] was 12.5 µg/mL (≈ 37.4 µM) throughout.

Consider `COc1cc(O)c2c(c1)C(=O)C1=C(C[C@H](O)[C@@](C)(O)[C@@H]1O)C2=O`, for which the MIC in assay [1] and in assay [2] was 12.5 µg/mL (≈ 39 µM) in each case.

As to `COc1cc(O)c2c(c1)C(=O)C1=C(C[C@@H](O)[C@@](C)(O)C1)C2=O` [ALTERSOLANOL B], the MIC in [1] and in assay [2] was 12.5 µg/mL (≈ 41.1 µM) throughout.

Take `COc1cc(O)cc2c1C(=O)C1=C(C2=O)[C@@H](O)[C@](C)(O)[C@H](O)[C@H]1O`: the MIC in [1] and in [2] was 12.5 µg/mL (≈ 37.2 µM) in each case.

With `COc1cc(O)cc2c1C(=O)C1=C(C2=O)[C@H](O)[C@](C)(O)[C@H](O)[C@H]1O`, the MIC in [1] and in [2] was 12.5 µg/mL (≈ 37.2 µM) in each case.
